Source: publication PMC12642897 (Journal of Enzyme Inhibition and Medicinal Chemistry, 2025)

What was measured:
PTP1B [1] = biological target: T1, PTP1B (Homo sapiens, UniProt P18031); test: PTP1B inhibition assay; type: biochemical; settings: PTP1B IC50, isolated compounds and positive control; tested 1 to 100 µM
T1 sequence (P18031 1-435): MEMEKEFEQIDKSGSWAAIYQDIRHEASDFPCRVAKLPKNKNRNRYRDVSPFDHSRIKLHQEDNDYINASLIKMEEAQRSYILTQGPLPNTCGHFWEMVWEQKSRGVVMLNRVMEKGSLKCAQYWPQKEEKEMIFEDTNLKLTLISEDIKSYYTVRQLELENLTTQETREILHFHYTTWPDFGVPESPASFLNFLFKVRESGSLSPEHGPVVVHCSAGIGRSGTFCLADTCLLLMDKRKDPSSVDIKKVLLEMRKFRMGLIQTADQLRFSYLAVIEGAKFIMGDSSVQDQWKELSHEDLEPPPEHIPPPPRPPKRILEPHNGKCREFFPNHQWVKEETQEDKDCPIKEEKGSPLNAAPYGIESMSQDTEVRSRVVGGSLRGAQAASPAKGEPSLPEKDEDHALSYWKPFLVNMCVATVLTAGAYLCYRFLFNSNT

[2] = biological target: α-glucosidase enzyme from Saccharomyces cerevisiae (Saccharomyces cerevisiae, UniProt P53341); test: α-Glucosidase inhibition assay; type: biochemical
α-glucosidase enzyme from Saccharomyces cerevisiae, sequence (P53341 whole entry): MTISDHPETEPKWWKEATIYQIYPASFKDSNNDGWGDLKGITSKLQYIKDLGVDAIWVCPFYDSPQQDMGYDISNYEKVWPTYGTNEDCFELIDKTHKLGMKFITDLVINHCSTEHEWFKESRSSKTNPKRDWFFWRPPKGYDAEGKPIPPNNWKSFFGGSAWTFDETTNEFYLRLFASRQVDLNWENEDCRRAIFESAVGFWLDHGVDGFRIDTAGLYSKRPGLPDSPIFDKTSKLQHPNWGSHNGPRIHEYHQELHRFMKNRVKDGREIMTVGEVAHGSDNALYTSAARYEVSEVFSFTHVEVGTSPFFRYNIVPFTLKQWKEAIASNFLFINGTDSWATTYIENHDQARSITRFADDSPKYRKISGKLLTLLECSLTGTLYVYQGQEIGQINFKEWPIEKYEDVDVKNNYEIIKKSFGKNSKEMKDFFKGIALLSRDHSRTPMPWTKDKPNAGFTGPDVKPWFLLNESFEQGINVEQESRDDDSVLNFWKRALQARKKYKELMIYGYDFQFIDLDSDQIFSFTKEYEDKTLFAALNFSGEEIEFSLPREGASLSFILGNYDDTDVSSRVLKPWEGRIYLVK

α-glucosidase = α-glucosidase (Saccharomyces cerevisiae, UniProt P53341); test: α-Glucosidase enzyme kinetic analysis; type: biochemical; settings: Lineweaver–Burk plot
α-glucosidase, sequence (P53341 whole entry): as above
Outline: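 Yeast (S. cerevisiae) α-glucosidase in phosphate buffer, pH 6.8. p-NPG at 0.625, 1.25 and 2.5 mM was crossed with four concentrations of each test compound (sets of 7–40, 20–80 or 2–12 µM). Incubated 10 min at 37 °C, stopped with 0.2 M Na₂CO₃, read at 405 nm. Lineweaver–Burk plots assign inhibition mode.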

PTP1B [3] = biological target: T1, PTP1B; test: PTP1B enzyme kinetic analysis; type: biochemical; settings: for Ki: PTP1B Ki value, secondary plot
Outline: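 Human recombinant PTP1B in 50 mM citrate buffer (pH 6.0) with 0.1 M NaCl, 1 mM EDTA and 1 mM DTT. Test compound at 2, 4, 10 and 12 µM was crossed with p-NPP at 0.5, 1 and 2 mM. Enzyme plus inhibitor preincubated 10 min at 37 °C, then substrate added for 20 min at 37 °C. NaOH stop, A405. Lineweaver–Burk for mode; secondary plots for Kic/Kiu.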

rat sucrase = settings: read-out: IC50 against rat sucrase; ref 44 (Barber's review); cited from earlier work
rat maltase = settings: read-out: IC50 against rat maltase; ref 44 (Barber's review); cited from earlier work

IC50 (PTP1B [1]) [µM]	IC50 [2] [µM]	α-glucosidase potency relative to acarbose ([2]; ratio of IC50 values)	α-glucosidase Inhibition type (α-glucosidase)	PTP1B Inhibition type (PTP1B [3]; Lineweaver–Burk plot)	Ki (PTP1B [3]; Kic) [µM]	Ki (PTP1B [3]; Kiu) [µM]	Compound	IC50 (rat sucrase) [µM]	IC50 (rat maltase) [µM]
8 ± 1.1	3.4 ± 0.2	over 70 times	Uncompetitive	mixed-type	12.2	5.5	O=c1oc(-c2ccc(O)c(O)c2)cc2cccc(O)c12 [Compound 12, Thunberginol A]	–	–
–	–	–	–	–	–	–	O=c1c(O)c(-c2ccc(O)c(O)c2)oc2cc(O)cc(O)c12 [quercetin]	> 400	281
